Series [1] in a line: folding enthalpy; higher = less favourable; fluorescence melt of hairpins on a sequencing array, two-state fit. The conditions noted are these: sodium 0.088 M. The gist of the method: (§1)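 Cy3 signals were normalised both to pre-quench Cy3 and to control constructs. They came from library hairpins carrying annealed Cy3 and quencher oligos on a sequenced MiSeq flow cell, imaged in 50 mM Na-HEPES pH 8.0, 25 mM NaCl, in 2.5 °C steps up to 60 °C. Bootstrapped two-state fits gave melting temperature and folding enthalpy, and four replicates were combined by inverse variance. Fitted temperatures were then raised by 9.35 °C to match UV melts.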

Series [2] is described as follows: melting temperature; fluorescence melt of hairpins on a sequencing array, two-state fit, raised by 9.35 °C to match UV melts. The conditions noted are these: sodium 0.088 M. The gist of the method:
as §1

As to GATCCGGCCCGGATC ((((((...)))))), the folding enthalpy in series [1] was -30.7 kcal/mol. Also, the Tm in series [2] worked out at 58.9 °C.
In the case of CGATCCGGAAACGGTTCG (((.(((....))).))), in series [1], the folding enthalpy is -32 kcal/mol. Also, the Tm in series [2] is 49.8 °C.
In the case of GATAGGGCGAAAGCCATC (((..(((....)))))), the folding enthalpy in series [1] is -9.11 kcal/mol. Besides, the Tm in series [2] came to 31.2 °C.
For GAACTTGGAAACAAGCTC ((.((((....)))).)), the folding enthalpy in series [1] is -27.1 kcal/mol. Also, the Tm in series [2] came out at 33.8 °C.
As to GCGTTGCACGC ((((...)))), the folding enthalpy in series [1] is -23 kcal/mol. Besides, the Tm in series [2] was determined as 59.4 °C.
Turning to GATGTGCGAAAGCAATC (((.(((....)))))), the folding enthalpy in series [1] is -11.3 kcal/mol. Moreover, in series [2], the Tm is 38.2 °C.
In the same order, the values of GATCTGCGTCCAGATC ((((((....)))))) are -30.1 kcal/mol and 48.3 °C.
For GTGGGTCGAAAGACCAC (((.(((....)))))), the folding enthalpy in series [1] is -14.3 kcal/mol. Further, the Tm in series [2] came out at 57 °C.
The matching figures for GCGGAATCCCGC ((((....)))): -22.1 kcal/mol and 53.9 °C.
As to GGAACCGAAAGGTCGTCC ((((((....)))..))), in series [1], the folding enthalpy is -10.8 kcal/mol. In addition, the Tm in series [2] was 31.4 °C.
In the same order, the values of GGGCTTCGAAAGAACCCC (((.(((....))).))) are -20.5 kcal/mol and 47.6 °C.
As for TCATCGAAAGATGA (((((....))))), the folding enthalpy in series [1] is -22.9 kcal/mol. Moreover, the Tm in series [2] was 49.7 °C.
As to GTGTTCGAAAGAACCCAC ((((((....)))..))), in series [1], the folding enthalpy was -11.7 kcal/mol. Moreover, the Tm in series [2] turned out to be 33.1 °C.
In the same order, the values of GCAACTCGAAAGAGATGC (((.(((....))).))) are -40.1 kcal/mol and 53.8 °C.
With GATCATCCAGATGATC ((((((....)))))), in series [1], the folding enthalpy is -37.5 kcal/mol. Besides, in series [2], the Tm worked out at 50.3 °C.
The matching figures for CGCGCGGAAACGCGAGCG ((((((....)))..))): -12.1 kcal/mol and 60.7 °C.
On to GATCTGTGTTCAGATC ((((((....)))))), for which the folding enthalpy in series [1] was -34.2 kcal/mol. For the same sequence, the Tm in series [2] is 51.7 °C.
Turning to GATAGCGGAAACGCTACC (.(((((....))))).), in series [1], the folding enthalpy was -12.1 kcal/mol. The Tm in series [2] is 40.4 °C.
In the same order, the values of GCAGAACGAAAGTTATGC (((.(((....))).))) are -39.3 kcal/mol and 55.4 °C.
The matching figures for GACTCAGGAAACTGAATC ((.((((....)))).)): -16.3 kcal/mol and 27.7 °C.
With GCATTGCGAAAGCCACGC ((.(.((....)).).)), the folding enthalpy in series [1] was -8.66 kcal/mol. In series [2], the Tm amounted to 38.2 °C.
Regarding GCGAGCGGAAACGCTCAC (.(((((....))))).), in series [1], the folding enthalpy is -12.3 kcal/mol. For the same sequence, the Tm in series [2] stood at 50.6 °C.
On to GGCTCGGGAAACCGAACC ((.((((....)))).)), for which, in series [1], the folding enthalpy is -29.7 kcal/mol. Besides, the Tm in series [2] stood at 48.8 °C.
GACCAAGGAAACTTGGTC (((((((....))))))): the folding enthalpy in series [1] was -35.8 kcal/mol. In addition, in series [2], the Tm stood at 60.5 °C.
Take GCGGAGAAATCCGC (((((....))))): the folding enthalpy in series [1] is -29.1 kcal/mol. Further, in series [2], the Tm stood at 61.8 °C.
GTGAGGGGAAACTCTCAC (((((.(....).))))): in series [1], the folding enthalpy is -32 kcal/mol. In addition, the Tm in series [2] was 49.4 °C.
For the sequence GAAGTCGGAAACGGTTTC (((..((....))..))), the folding enthalpy in series [1] was -8.25 kcal/mol. Also, in series [2], the Tm was found to be 28.4 °C.
Take GGATACGAAAGTACTTCC ((((((....)))..))): the folding enthalpy in series [1] was -17.1 kcal/mol. Further, the Tm in series [2] worked out at 34.8 °C.
Consider TAGAGGAAACTCTA (((((....))))), for which the folding enthalpy in series [1] was -8.94 kcal/mol. For the same sequence, the Tm in series [2] came out at 32.1 °C.
Regarding CGGAACGGAAACGTCCCG (((.(((....))).))), the folding enthalpy in series [1] was -36.3 kcal/mol. For the same sequence, the Tm in series [2] is 47.1 °C.
GATCGTGTGTACGATC ((((((....)))))): in series [1], the folding enthalpy was -40.9 kcal/mol. In addition, the Tm in series [2] stood at 54.7 °C.
For the sequence GCGAACGAAAGTTTGCGC ((((((....)))..))), in series [1], the folding enthalpy was -41.9 kcal/mol. Besides, the Tm in series [2] was 61.8 °C.
For GATCCTTAGAAGGATC ((((((....)))))), in series [1], the folding enthalpy is -33.8 kcal/mol. For the same sequence, the Tm in series [2] came out at 50.2 °C.
GCATGGCGAAAGCAATGC ((((.((....)).)))): in series [1], the folding enthalpy was -30.6 kcal/mol. Also, the Tm in series [2] amounted to 64.8 °C.
As for GTTTAAGAAATTAAAC ((((((....)))))), the folding enthalpy in series [1] was -16.8 kcal/mol. The Tm in series [2] stood at 32.4 °C.
With GGACAGGAAACTGTCC ((((((....)))))), in series [1], the folding enthalpy was -43 kcal/mol. For the same sequence, the Tm in series [2] stood at 62.8 °C.
As for GATTTACGAAAGTAGATC (((.(((....))).))), the folding enthalpy in series [1] is -29.5 kcal/mol. In addition, in series [2], the Tm came to 41.9 °C.
On to GTAGTGAAAACTAC (((((....))))), for which the folding enthalpy in series [1] is -22.3 kcal/mol. In series [2], the Tm was found to be 45.1 °C.
Take GGTACGCGAAAGCGACC (((.(((....)))))): the folding enthalpy in series [1] was -14.9 kcal/mol. For the same sequence, the Tm in series [2] came to 54.8 °C.
With GATCAGAGCCCTGATC ((((((....)))))), the folding enthalpy in series [1] is -36.5 kcal/mol. In addition, in series [2], the Tm came out at 47.7 °C.
Take GCTCCTGGAAACAAGAGC ((((.((....)).)))): the folding enthalpy in series [1] was -27.9 kcal/mol. In addition, the Tm in series [2] came out at 34.8 °C.
Consider GTCCATGGAAACGTGGAC (((((.(....).))))), for which the folding enthalpy in series [1] was -48.1 kcal/mol. Also, the Tm in series [2] was 52.9 °C.
Take GCGTGCACACGC ((((....)))): the folding enthalpy in series [1] was -25.7 kcal/mol. Also, in series [2], the Tm was 68 °C.
GCAGGTGCGAAAGCATGC (((..(((....)))))): the folding enthalpy in series [1] was -13.5 kcal/mol. Further, the Tm in series [2] turned out to be 43.9 °C.
In the case of CGACTCGGAAACGAATCG (((.(((....))).))), in series [1], the folding enthalpy was -33.6 kcal/mol. In addition, the Tm in series [2] was 41.9 °C.
GCTTACGAAAGTACAAGC ((((((....)))..))): in series [1], the folding enthalpy is -20 kcal/mol. In addition, the Tm in series [2] is 37.6 °C.
As for GCGCGCGAAAGCGTTCGC ((((((....)))..))), the folding enthalpy in series [1] was -14.6 kcal/mol. Further, the Tm in series [2] stood at 53.3 °C.
The matching figures for GCGGTCGAAAGACAGCGC ((((((....)))..))): -27.7 kcal/mol and 69.2 °C.
In the same order, the values of GTTCGCCCGAAAGGGAAC (((..(((....)))))) are -13.9 kcal/mol and 35.9 °C.
In the same order, the values of GAATGCGCGAAAGCGTTC (((..(((....)))))) are -8.39 kcal/mol and 26.1 °C.
With GTGGCCGAAAGGCACAC ((((((....))).))), the folding enthalpy in series [1] is -15.1 kcal/mol. For the same sequence, the Tm in series [2] stood at 63.1 °C.
GTCGTTCGAAAGAAGGAC (((.(((....))).))): the folding enthalpy in series [1] is -38.1 kcal/mol. In addition, the Tm in series [2] was 52.2 °C.
On to GTACCAGGAAACCAGTAC ((((..(....)..)))), for which the folding enthalpy in series [1] is -11.4 kcal/mol. In series [2], the Tm came to 24.9 °C.
For GTAACTGAAAAGTTAC ((((((....)))))), the folding enthalpy in series [1] was -31.4 kcal/mol. Besides, the Tm in series [2] was found to be 50.9 °C.
In the case of GGTCCAGGAAACCGAACC (((.(.(....).).))), in series [1], the folding enthalpy is -10 kcal/mol. For the same sequence, the Tm in series [2] turned out to be 25.7 °C.
In the same order, the values of GGCCCGACGAAAGTCGCC (((..(((....)))))) are -8.24 kcal/mol and 35.2 °C.

(Values after the array DNA melting data of Ke et al. (doi:10.1101/2024.01.08.574731).)
